# Bioassay records: PubChem, several laboratories
# The list is not random: actives were taken first. Their share in the collection is about 4.2%.
# TMEM16A inh: blocks the mouse calcium-activated chloride channel TMEM16A; Q8BHY3; HEK293 TMEM16A/YFP iodide influx fluorescence, ionomycin; normalized B-score (activity score, 25-100; higher = stronger inhibition) at 10 µM; 310,000 tested, 1.2% active;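 active = ratio plate-corrected score three or more library SD toward inhibition, starting fluorescence score within five deviations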;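 note: score derived from kinetic fluorescence span divided by baseline fluorescence per well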
# Target sequence (Q8BHY3 whole entry, looked up): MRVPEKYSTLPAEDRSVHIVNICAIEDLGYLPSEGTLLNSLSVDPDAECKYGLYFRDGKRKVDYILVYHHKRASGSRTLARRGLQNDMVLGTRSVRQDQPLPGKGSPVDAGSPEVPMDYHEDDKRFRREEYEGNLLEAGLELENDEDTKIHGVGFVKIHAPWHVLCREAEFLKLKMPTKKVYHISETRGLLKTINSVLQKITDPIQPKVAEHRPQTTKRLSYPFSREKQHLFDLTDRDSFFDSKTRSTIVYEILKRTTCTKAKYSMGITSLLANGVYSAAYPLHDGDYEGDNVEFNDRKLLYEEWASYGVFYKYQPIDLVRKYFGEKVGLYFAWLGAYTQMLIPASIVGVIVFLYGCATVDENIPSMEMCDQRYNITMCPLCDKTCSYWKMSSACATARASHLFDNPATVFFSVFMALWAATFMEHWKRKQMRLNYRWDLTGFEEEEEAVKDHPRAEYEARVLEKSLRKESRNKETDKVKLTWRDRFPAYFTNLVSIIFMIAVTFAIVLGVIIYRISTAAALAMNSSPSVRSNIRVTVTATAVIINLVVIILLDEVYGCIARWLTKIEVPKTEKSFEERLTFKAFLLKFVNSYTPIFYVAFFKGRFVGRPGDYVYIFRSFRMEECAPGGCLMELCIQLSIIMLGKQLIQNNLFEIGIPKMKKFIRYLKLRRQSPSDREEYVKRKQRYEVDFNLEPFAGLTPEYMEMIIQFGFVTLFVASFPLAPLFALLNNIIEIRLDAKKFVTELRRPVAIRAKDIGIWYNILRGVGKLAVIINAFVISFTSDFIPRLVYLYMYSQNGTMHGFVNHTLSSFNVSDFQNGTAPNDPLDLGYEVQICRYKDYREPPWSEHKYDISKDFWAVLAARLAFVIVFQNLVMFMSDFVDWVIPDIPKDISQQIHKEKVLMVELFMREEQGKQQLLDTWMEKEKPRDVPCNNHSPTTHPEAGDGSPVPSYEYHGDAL
# TMEM16A act: activators or potentiators of mouse TMEM16A chloride channel. Q8BHY3. HEK293 TMEM16A/YFP-H148Q/I152L, iodide quench fluorescence; stronger effect = lower value. B-score at 10 µM. 340,000 tested, 0.3% active. AID 623877;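 active = fluorescence-ratio B-score plate-corrected deviation score at least 3 library SD below zero, with starting fluorescence score within 5 deviations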;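 note: channel opened by trigger with iodide after compound preincubation; score built on the fluorescence ratio of max minus min over baseline; more negative score means more quench and so TMEM16A activation or potentiation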
# Hep lipid drop: hepatic lipid droplet formation modulation; AML12 mouse hepatocytes, oleate lipid droplets, BODIPY imaging; inhibition, % at 6.5 µM; 240,000 tested, 0.4% active;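 active = lipid droplet intensity inhibited by at least 50%, with more than 500 cells counted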
#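 Material: mouse AML12 hepatocyte cell line, fixed after treatment; Timing: compound with oleate, overnight; Technique: high-content imaging of BODIPY-stained droplets and DAPI nuclei; Probe or stimulus: oleate, 100 µM final; Dosing: compound at 6.5 µM only.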
# CHOP UPR activ: apoptotic UPR (CHOP) activation; CHO-CHOP luciferase reporter, luminescence; percent of tunicamycin response over DMSO baseline; activation, % at 10 µM; 330,000 tested, 0.34% active;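 active = at 10 µM dose, activation of 40% or more, normalized to positive control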
#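 Test system: CHO-CHOP cells, stable luciferase reporter of PERK-eIF2a-CHOP signalling | Quantity: 500 CHO-CHOP cells per well | Buffer or medium: F12 plus 10% serum | Compound dosing: 10 µM single point, 0.5% DMSO | Schedule: 6 h compound treatment, 37 °C | Signal: Luciferase luminescence | Control set: Tunicamycin high control, DMSO low control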
# UPR XBP1 act: adaptive UPR (XBP1) activation; 330,000 tested, 0.33% active; CHO-XBP1 luciferase reporter, IRE1-XBP1 UPR activation, luminescence; percent of tunicamycin response, DMSO as zero; activation, % at 20 µM; AID 463104;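 active = versus positive control, 20 µM dose yields 30% or more activation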
#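 Test system: CHO-XBP1 luciferase reporter cells | Buffer or medium: Serum-containing F12 medium, 10% FBS | Schedule: 6 h compound exposure at 37 °C, 5% CO2 | Detection: Steady-Glo luciferase glow luminescence, 10 min after reagent addition | Read-out basis: Activation, % of tunicamycin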
# CHOP inh: CHOP inhibition in unfolded protein response. AID 2732. 220,000 tested, 3.8% active. CHO-K1 CHOP-promoter luciferase, tunicamycin-induced, 15-18 h. inhibition, % at 10 µM;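 active = compounds that reduced the stress-induced luciferase reporter signal by more than about 70% of percent inhibition, limit read from the data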
# TMEM16A reconf: re-confirmation of mouse TMEM16A chloride channel inhibitors; shares compounds with TMEM16A inh; HEK293 TMEM16A/YFP-H148Q, iodide quench fluorescence; ionomycin added to raise cell calcium; inhibition, % at 10 µM; 2,300 tested, 39% active;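 active = mean duplicate percent inhibition, scaled so buffer wells are 0 and the reference blocker 100, over three buffer SD above buffer mean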
# TMEM16A Ca cntr: alters calcium mobilization in TMEM16A HEK293 cells, counter-screen; shares compounds with TMEM16A inh; TMEM16A/YFP HEK293, Fluo4 calcium mobilization; calcium response (% of ionomycin), % at 10 µM; 2,300 tested, 2% active; AID 652231;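 active = duplicate-averaged calcium signal over 20% of the ionomycin maximum, relative to buffer baseline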;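 note: each well's signal is peak minus trough fluorescence divided by its pre-addition baseline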
# Parental YFP cnt: acts in parental YFP-HEK293 cells lacking TMEM16A, counter-screen | AID 652233 | 2,300 tested, under 10 active | shares compounds with TMEM16A inh | YFP ratio F(max-min)/F0 at 10 µM | iodide YFP quench, ionomycin;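 active = yellow fluorescent protein signal ratio exceeding the buffer control mean by over 5 SD of those controls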;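 note: ratio is mean of duplicate wells from kinetic YFP trace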
# ClC-1 inh: rat ClC-1 inhibition, TMEM16A specificity screen; shares compounds with TMEM16A inh; CHO ClC-1-YFP, iodide influx fluorescence quench; iodide control reads 0, buffer control 100; ratio percent, % at 10 µM; 2,300 tested, under 10 active; AID 652236;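 active = duplicate-mean ratio percent above the mean of iodide-only control wells, which defines zero, plus 5 of their SD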;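 note: higher percent means stronger block of ClC-1 iodide influx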
# A number is an active result; 0 = inactive; - = no result shown.
SMILES,TMEM16A inh,TMEM16A act,Hep lipid drop,CHOP UPR activ,UPR XBP1 act,CHOP inh,TMEM16A reconf,TMEM16A Ca cntr,Parental YFP cnt,ClC-1 inh
CCOC(=O)Cc1ccc(NC(=O)c2ccccc2Br)cc1,0,0,0,0,0,0,-,-,-,-
C=C(C)Cc1c(C)c(C#N)c2[nH]c3ccccc3n2c1=O,0,0,0,0,0,-,-,-,-,-
Cc1ccc(CNC(=O)CC(C)S(=O)(=O)c2ccc3c(c2)NC(=O)C(C)S3)cc1 (stereo not given),25,0,0,0,0,-,22%,0,0,0
CCN(C(=O)COC(=O)c1cnc(C)cn1)C1CCCCC1,100,0,-,0,0,0,0,0,0,0
CCOC(=O)c1sc(NC(=O)c2cccc(S(=O)(=O)N3CCc4ccccc43)c2)c(C#N)c1C,25,0,0,0,0,95.4,25.5%,0,0,0
Cc1[nH]n(-c2ccc(Br)cc2)c(=O)c1/C=N/NC(=O)c1ccccc1,100,0,0,0,0,-,21%,0,0,0
Cc1cccc(N2CCN(C(=O)CSCc3c(C)noc3C)CC2)c1C,100,0,-,0,0,0,42.5%,0,0,0
N=c1n(Cc2ccc(Cl)cc2)c2ccccc2n1CC(O)COc1ccccc1 (stereo not given),25,0,0,0,0,83.2,27.5%,0,0,0
CCOC(=O)NC(=O)/C(C#N)=N/Nc1c(F)cccc1F,0,0,0,0,0,0,-,-,-,-
COc1ccccc1OCC(=O)Nc1oc(-c2ccccc2)c(-c2ccccc2)c1C#N,25,0,0,0,0,0,29.0%,0,0,0
C[C@@H](C(=O)Nc1ccc2ccccc2c1)[C@H]1C[C@]1(C)[C@H](NC(=O)c1cnccn1)c1ccccc1,0,0,0,0,0,0,0,0,0,0
O=c1c2cc(Cl)ccc2[nH]c(=S)n1Cc1ccco1,0,0,0,0,0,0,-,-,-,-
COc1cccc(C(=O)Nc2ccc(C(=O)c3ccccc3)cc2)c1,100,0,0,0,0,-,26%,0,0,0
CC1CCCC(NC(=O)C2CCN(S(=O)(=O)N3CCOCC3)CC2)C1C (stereo not given),25,0,-,0,0,0,0,0,0,0
O=C(Nc1ccc2c(c1)OCO2)C1CCN(Cc2cnn(-c3ccccc3)c2-n2cccc2)CC1,100,0,0,0,0,0,0,0,0,0
S=C(NCC1CCCO1)Nc1ccc(Nc2ccccc2)cc1 (stereo not given),100,0,0,0,0,0,0,0,0,0
CC(=O)Nc1ccc(S(=O)(=O)Nc2cccc(-c3nc4ccccc4o3)c2)cc1,100,0,0,0,0,0,0,0,0,0
CC(C)NS(=O)(=O)c1ccc(OCC(=O)N2CCN(c3ccccc3)CC2)cc1,0,0,0,0,0,0,-,-,-,-
O=C(Nc1ccccc1)Nc1scc2c1c(=O)oc1ccccc12,0,-,0,0,0,0,0,0,0,0
N#C/C(=C\c1ccncc1)C(=O)Nc1ccc(C(=O)O)cc1,0,0,0,0,0,-,-,-,-,-
COCCN(C(=O)CSc1nc2ccccc2c(=O)n1CC(C)C)c1c(N)n(Cc2ccccc2)c(=O)[nH]c1=O,0,0,0,0,0,0,-,-,-,-
CC1CC(C)CN(S(=O)(=O)c2cc3c4c(c2)CCC(=O)N4CCC3)C1 (stereo not given),0,0,-,0,0,-,-,-,-,-
CCOC(=O)c1nc(C)nc(Sc2n[nH]c(-c3cc(C(F)(F)F)cc(C(F)(F)F)c3)n2)c1C,25,0,0,0,0,71.9,30.5%,0,0,0
Cc1cc(F)ccc1S(=O)(=O)Nc1nc2ccccc2nc1Cl,0,0,0,0,0,-,-,-,-,-
CCCCn1c(N)c(N(CC)C(=O)C(c2ccccc2)c2ccccc2)c(=O)[nH]c1=O,0,0,0,0,0,0,-,-,-,-
SMILES,TMEM16A inh,TMEM16A act,Hep lipid drop,CHOP UPR activ,UPR XBP1 act,CHOP inh,TMEM16A reconf,TMEM16A Ca cntr,Parental YFP cnt,ClC-1 inh
COc1ccc(C[C@H]2CN3C(=NC[C@@H]3Cc3ccccc3)N2CCNC(=O)c2ccc(C)c(Br)c2)cc1,0,0,0,0,0,0,-,-,-,-
O=C(CSc1nc2ccc(Cl)cc2o1)NCc1ccc2c(c1)OCO2,0,0,0,0,0,0,-,-,-,-
CC(=O)Nc1ccc(SCC(=O)N2CCN(S(=O)(=O)c3ccccc3)CC2)cc1,0,0,0,0,0,-,-,-,-,-
Cc1ccccc1C1C(C#N)=C2N=C(N)c3c(sc4c3CCCCC4)N2C2=C1C(=O)CC(C)(C)C2 (stereo not given),0,0,-,0,0,0,0,0,0,0
O=C(N/N=C/c1ccccc1)C(=O)N/N=C/c1ccccc1,0,0,0,0,0,-,-,-,-,-
CC(C)c1ccc(C(C)NC(=S)NC2CCCCC2)cc1 (stereo not given),25,0,0,0,0,-,26%,0,0,0
COCCn1c(C)cc(C(=O)CSc2ncn[nH]2)c1C,100,0,0,0,0,0,0,0,0,0
CC1CCN(C(=O)C2CCN(S(=O)(=O)c3cccc4nsnc34)CC2)CC1,0,0,0,0,0,0,-,-,-,-
CN(C)S(=O)(=O)c1cccc(COc2cccnc2[N+](=O)[O-])c1,0,0,0,0,0,-,-,-,-,-
CC(C)(C)n1cnc2cc(NS(=O)(=O)c3ccc(Br)cc3)ccc21,25,0,0,0,0,0,0,0,0,0
CC/C(=N/Nc1ccc(Cl)cc1)c1cnnc(SC)n1,0,0,0,0,0,0,-,-,-,-
CSc1ccc(/C=C/C(=O)OCC(=O)N2CCN(S(=O)(=O)c3ccc(C)cc3C)CC2)cc1,-,0,-,0,0,-,-,-,-,-
c1ccc(-c2cc(N3CCCCC3)nc(-c3ccccc3)n2)cc1,0,0,0,0,0,0,-,-,-,-
CC(C)C[C@H](NC(=O)c1nc[nH]c1C(=O)N1CCC(C)CC1)C(=O)OC(C)(C)C,0,0,0,0,0,0,-,-,-,-
O=[N+]([O-])c1ccc2c(c1)nnn2-c1ccccc1,0,0,0,0,0,-,-,-,-,-
N#CC(c1nc2ccccc2nc1N1CCCCC1)S(=O)(=O)c1ccc(Cl)cc1 (stereo not given),-,-,0,-,-,-,-,-,-,-
CC(=O)c1ccc(OCCCC(=O)N2CCN(S(=O)(=O)c3ccc(C(C)C)cc3)CC2)cc1,25,0,-,0,0,-,0,0,0,0
